# Some of the results follow. Values without a mark were called inactive.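 Rule for the calls: active = inhibition of pump activity above 50%; inactive = the rest.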
# Target: ATP-dependent translocase ABCB1 (Homo sapiens) (UniProt P08183)
# Assay: ABCB1 efflux pump inhibitors, confirmation, cell-based, single point, ABCG2 counter-screen (AID 1451);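 note: 0% = DMSO and 100% = nicardipine full pump inhibition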
# Conditions: CCRF-Adr cells, JC-1 efflux, flow cytometry; at 6.6 µM; hits give high values
# Method in brief: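 material = ABCB1-expressing CCRF-Adr cells | amount = 3 million cells per mL final in well | reagent = JC-1 substrate | compound dosing = single test-compound dose, 6.6 µM final | timing = 10 min exposure, 25 °C | measured by = flow cytometry, 530 nm emission | control set = nicardipine as high control, DMSO as low control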
# Chain of ATP-dependent translocase ABCB1 (Homo sapiens) (P08183 whole entry, looked up): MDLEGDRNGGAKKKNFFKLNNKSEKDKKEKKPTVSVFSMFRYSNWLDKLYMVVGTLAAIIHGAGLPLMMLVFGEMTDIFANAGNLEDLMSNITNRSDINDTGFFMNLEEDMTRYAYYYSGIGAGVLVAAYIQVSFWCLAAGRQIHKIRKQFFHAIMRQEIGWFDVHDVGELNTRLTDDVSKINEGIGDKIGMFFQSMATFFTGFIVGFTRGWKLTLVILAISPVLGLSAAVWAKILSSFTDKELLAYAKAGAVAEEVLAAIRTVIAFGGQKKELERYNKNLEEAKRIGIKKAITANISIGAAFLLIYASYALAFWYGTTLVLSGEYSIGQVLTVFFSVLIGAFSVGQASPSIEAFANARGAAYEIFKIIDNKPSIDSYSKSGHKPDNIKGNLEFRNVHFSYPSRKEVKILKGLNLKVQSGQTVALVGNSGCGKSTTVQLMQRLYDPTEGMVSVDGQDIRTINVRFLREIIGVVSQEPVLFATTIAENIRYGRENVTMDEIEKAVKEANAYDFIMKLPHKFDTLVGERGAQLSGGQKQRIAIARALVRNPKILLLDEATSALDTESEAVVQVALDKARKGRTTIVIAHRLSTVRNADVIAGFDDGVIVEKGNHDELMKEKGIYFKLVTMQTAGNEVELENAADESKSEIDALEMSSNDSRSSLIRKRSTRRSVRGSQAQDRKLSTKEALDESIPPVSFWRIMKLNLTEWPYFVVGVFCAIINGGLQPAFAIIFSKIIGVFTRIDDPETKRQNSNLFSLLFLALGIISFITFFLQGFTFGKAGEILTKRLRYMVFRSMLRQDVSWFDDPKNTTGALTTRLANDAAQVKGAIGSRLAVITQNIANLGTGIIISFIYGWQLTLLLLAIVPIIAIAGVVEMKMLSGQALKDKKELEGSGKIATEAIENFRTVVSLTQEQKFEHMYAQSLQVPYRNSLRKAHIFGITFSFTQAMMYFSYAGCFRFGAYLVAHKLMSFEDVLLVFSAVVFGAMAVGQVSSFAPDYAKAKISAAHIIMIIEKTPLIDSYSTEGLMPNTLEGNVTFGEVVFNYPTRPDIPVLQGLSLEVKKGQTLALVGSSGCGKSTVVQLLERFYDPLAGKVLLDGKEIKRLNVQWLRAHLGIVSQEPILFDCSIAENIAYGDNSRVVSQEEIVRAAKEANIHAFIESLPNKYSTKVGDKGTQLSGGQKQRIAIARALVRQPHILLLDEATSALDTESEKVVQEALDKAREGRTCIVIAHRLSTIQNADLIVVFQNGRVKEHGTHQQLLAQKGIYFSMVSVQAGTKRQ
smiles,measurement,value
COC(=O)COc1cc(C)cc2oc(=O)c3c(c12)CCCC3,inhibition,1.84%

# Reference: PubChem BioAssay AID1451 (NMMLSC, 2008)
